Active and inactive are the calls of the source. No cut-off for these calls is given here.

DNA-directed RNA polymerase (Enterobacteria phage T3), sequence (P07659 whole entry): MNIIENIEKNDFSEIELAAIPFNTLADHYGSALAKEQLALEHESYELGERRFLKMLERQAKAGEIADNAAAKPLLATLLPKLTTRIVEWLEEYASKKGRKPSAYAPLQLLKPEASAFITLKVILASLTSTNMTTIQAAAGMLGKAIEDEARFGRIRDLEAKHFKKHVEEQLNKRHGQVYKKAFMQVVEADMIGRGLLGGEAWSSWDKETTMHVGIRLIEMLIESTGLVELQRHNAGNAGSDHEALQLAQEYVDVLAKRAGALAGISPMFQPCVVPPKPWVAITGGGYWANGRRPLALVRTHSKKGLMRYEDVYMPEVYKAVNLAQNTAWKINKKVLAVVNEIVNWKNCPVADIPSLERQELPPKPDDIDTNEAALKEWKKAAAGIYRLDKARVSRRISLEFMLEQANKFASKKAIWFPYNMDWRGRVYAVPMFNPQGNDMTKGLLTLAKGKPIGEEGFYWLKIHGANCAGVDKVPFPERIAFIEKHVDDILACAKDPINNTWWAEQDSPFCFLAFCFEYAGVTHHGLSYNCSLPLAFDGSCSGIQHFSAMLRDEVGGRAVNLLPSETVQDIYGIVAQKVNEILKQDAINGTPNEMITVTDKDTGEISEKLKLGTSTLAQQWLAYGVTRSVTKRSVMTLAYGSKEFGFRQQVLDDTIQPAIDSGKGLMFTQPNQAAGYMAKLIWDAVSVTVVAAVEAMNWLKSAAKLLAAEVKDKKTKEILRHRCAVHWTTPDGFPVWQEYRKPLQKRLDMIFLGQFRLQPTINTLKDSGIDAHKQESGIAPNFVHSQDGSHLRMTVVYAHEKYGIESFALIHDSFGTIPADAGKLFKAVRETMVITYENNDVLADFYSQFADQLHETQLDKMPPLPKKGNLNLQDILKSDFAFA

In the first assay the target is T1, Telomerase reverse transcriptase (Homo sapiens, UniProt O14746). Particulars: A-431, 1 uM.
T1 sequence (O14746 whole entry): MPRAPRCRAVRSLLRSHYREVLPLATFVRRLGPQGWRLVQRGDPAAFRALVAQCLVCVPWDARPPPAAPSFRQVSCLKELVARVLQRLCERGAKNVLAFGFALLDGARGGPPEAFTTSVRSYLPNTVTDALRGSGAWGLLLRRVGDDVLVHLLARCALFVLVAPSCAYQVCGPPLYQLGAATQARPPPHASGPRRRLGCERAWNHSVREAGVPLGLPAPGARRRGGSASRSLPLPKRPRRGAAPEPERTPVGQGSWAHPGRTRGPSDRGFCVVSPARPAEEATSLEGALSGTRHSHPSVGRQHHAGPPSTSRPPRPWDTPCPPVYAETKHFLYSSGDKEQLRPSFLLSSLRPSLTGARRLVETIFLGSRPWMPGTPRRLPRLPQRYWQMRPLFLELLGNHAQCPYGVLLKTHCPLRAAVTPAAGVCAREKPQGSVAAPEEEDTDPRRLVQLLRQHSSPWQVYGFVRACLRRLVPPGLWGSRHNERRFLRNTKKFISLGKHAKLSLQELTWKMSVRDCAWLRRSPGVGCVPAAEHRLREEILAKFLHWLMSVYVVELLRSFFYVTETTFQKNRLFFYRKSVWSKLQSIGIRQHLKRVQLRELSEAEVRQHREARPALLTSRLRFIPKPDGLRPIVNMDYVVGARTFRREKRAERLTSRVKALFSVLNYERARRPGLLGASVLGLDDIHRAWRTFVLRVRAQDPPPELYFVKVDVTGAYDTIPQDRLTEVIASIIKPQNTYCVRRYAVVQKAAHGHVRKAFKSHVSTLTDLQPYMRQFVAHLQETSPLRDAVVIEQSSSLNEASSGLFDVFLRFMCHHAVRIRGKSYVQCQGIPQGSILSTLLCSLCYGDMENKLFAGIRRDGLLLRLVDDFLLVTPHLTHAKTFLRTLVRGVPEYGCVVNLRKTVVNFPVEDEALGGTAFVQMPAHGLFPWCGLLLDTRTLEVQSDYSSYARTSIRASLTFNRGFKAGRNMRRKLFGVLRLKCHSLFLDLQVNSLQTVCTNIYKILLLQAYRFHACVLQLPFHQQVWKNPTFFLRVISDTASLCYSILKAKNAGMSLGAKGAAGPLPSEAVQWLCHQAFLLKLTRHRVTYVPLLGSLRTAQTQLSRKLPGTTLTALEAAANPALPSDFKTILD
The inhibition is how much of the control response was suppressed. A higher inhibition goes with a response far below the control. For the compound `O=c1cc(-c2ccc(O)c(O)c2)oc2c(O)c(O)ccc12`, the inhibition is 50%.

The target in another assay is T1, Telomerase reverse transcriptase. Briefly: Inhibition of human telomerase from HEK293 cell extracts by Flash-Plate assay.
Conditions: not given
Format: cell-free. A digest of the protocol:
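Affinity-enriched telomerase extract from HEK293 cells overexpressing telomerase, adjusted to 5 fmol dNTP incorporation min-1 µL-1, in buffer with 50 mM Tris-acetate pH 8.5, 150 mM K acetate, 1 mM MgCl2, 1 mM EGTA. Buffer also held 10 µM dATP, 20 µM dGTP, 120 µM TTP and 500 nM 5'-biotinylated primer. Compounds in DMSO at 0.01-10 µM; 2 h at 37 °C. Elongated primer hybridized to a 33P-labeled complementary probe, captured on streptavidin Flash-Plate; IC50 from radioactivity.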
Broadly, the IC50 is the concentration that gives 50% inhibition. The low end stands for higher potency, the high end for lower potency. The compound `O=C(/C=C/c1ccc(O)c(O)c1)c1ccc(O)c(O)c1` yielded an IC50 of 1.7 µM.
Still for that read-out and setting: the value for `Cc1nc2cc(-c3cc(=O)c4ccc(O)c(O)c4o3)ccc2[nH]1` was above 40 µM; that for `O=c1cc(-c2ccc(O)c(O)c2)oc2cc(O)ccc12` was above 40 µM.
The same measure, in the same setting: the value for `COc1ccc2c(=O)cc(-c3ccc(O)c(O)c3)oc2c1OC` was above 40 µM.
`O=c1cc(-c2ccc3[nH]cnc3c2)oc2c(O)c(O)ccc12` came in with an IC50 of 4 µM. In other words, the single-digit micromolar range.
In turn, `O=c1cc(-c2ccccc2)oc2c(O)c(O)ccc12` [7,8-DIHYDROXYFLAVONE] had an IC50 of 36 µM.
`O=c1[nH]c2ccc(-c3cc(=O)c4ccc(O)c(O)c4o3)cc2[nH]1`: the midpoint of inhibition, the IC50, lay at 1.2 µM.
Turning to `COc1ccc(-c2cc(=O)c3ccc(O)c(O)c3o2)cc1O`, the IC50 amounted to 11 µM. Against the preceding compound, the IC50 is about 9.2-fold higher.
With `O=C(/C=C/c1ccc(O)c(O)c1)c1ccc(O)c(O)c1O`, the IC50 was 6 µM.
Same read-out and setting: next, `COc1ccc2c(=O)cc(-c3ccc4[nH]c(C)nc4c3)oc2c1OC`: 22.1 µM.
Compound `O=c1cc(-c2ccc(O)c(O)c2)oc2ccccc12` gave an IC50 above 40 µM.
`COc1ccc2c(=O)cc(-c3ccc4[nH]c(=O)c(=O)[nH]c4c3)oc2c1OC` returned an IC50 above 40 µM.
On to `COc1ccc(-c2cc(=O)c3ccc(O)c(O)c3o2)cc1OC`, for which the 50% inhibitory concentration (IC50) was found to be 11.7 µM.
In turn, `O=c1cc(-c2ccc(O)c(O)c2)oc2c(O)c(O)ccc12` yielded an IC50 of 0.2 µM.
`O=c1cc(-c2ccc(O)c(O)c2)oc2c(O)c(O)c(Cl)cc12` registered an IC50 of 0.82 µM.
Take `O=c1cc(-c2ccc(O)c(O)c2)oc2c(O)cccc12`: the IC50 is above 40 µM.
`O=c1cc(-c2cccc(O)c2)oc2c(O)c(O)ccc12` gave an IC50 of 50 µM.
The compound `COc1ccc2c(=O)cc(-c3ccc4[nH]c(CCCN(C)C)nc4c3)oc2c1OC` yielded a half-maximal inhibitory concentration (IC50) of 0.47 µM.
Turning to `O=c1[nH]c2ccc(-c3cc(=O)c4ccc(O)c(O)c4o3)cc2[nH]c1=O`, the concentration for half-maximal inhibition (IC50) was above 40 µM.

Another assay shares this target. Particulars: 1 uM.
`O=c1cc(-c2ccc(O)c(O)c2)oc2c(O)c(O)ccc12` gave an inhibition of 50%.

Another assay addresses DNA-directed RNA polymerase (Enterobacteria phage T3) (UniProt P07659). Kind of assay: Inhibition of T3 RNA polymerase up to 2 uM.
Conditions: not given
Consider `O=c1cc(-c2ccc(O)c(O)c2)oc2c(O)c(O)ccc12`, for which the outcome was inactive.

The values above are taken from ChEMBL document CHEMBL1149272, “Catecholic flavonoids acting as telomerase inhibitors” (J Med Chem, 2004).
